# Assay outcomes as filed in PubChem.
# UCH37 DUB inh: inhibitors of human deubiquitinating enzyme UCH37; purified proteasome/UCH37, Ub-AMC cleavage fluorescence; inhibition, % (no concentration beside the values); hit rate 0.33% among 330,000; AID 588478;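 active = mean inhibition over replicate wells above about 20%, limit read from the data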
# Target sequence (Q9Y5K5 whole entry, looked up): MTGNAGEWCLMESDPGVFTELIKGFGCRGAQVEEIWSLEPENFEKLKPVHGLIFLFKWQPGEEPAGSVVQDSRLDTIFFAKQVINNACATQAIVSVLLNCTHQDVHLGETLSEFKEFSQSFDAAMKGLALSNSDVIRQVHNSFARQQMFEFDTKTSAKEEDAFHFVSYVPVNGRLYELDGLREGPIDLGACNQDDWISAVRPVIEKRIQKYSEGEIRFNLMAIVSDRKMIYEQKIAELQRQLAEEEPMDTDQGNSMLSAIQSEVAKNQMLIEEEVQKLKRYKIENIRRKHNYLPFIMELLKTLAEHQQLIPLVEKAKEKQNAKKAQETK
#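 Signal – fluorescence, ex 355 nm, em 460 nm · System – Proteasome-bound UCH37 · Input – 0.15 nM proteasome as dispensed · Timing – 30 min preincubation with enzyme, 25 min cleavage at room temperature · Read-out basis – percent inhibition of cleavage signal versus uninhibited and no-proteasome wells · Medium – Tris-HCl pH 7.4 with ATP-MgCl2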
# SENP6 block: blocks the human protease SENP6; inhibition, % at 10 µM; Q9GZR1; hit rate 1.8% among 330,000; Recombinant SENP6 catalytic domain, aminoluciferin luminescence;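 active = inhibition above about 50% at the single tested dose, limit read from the data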
# SENP1 FRET inh: blocks the human SENP1 SUMO protease catalytic domain; recombinant SENP1 catalytic domain, CyPet-SUMO1-YPet FRET cleavage; inhibition, % at 10 µM; hit rate 0.21% among 360,000;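 active = inhibition at least 30% at 10 µM, raw YFP signal under a set limit, fluorescence ratio 0.5 to 1.5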
#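 Material – human SENP1 catalytic domain · Input – SENP1 enzyme, 20 pM final · Compound dosing – single concentration of 10 µM compound, 0.5% DMSO final · Timing – enzyme reaction for 50 min at room temperature, dark · Measured by – FRET fluorescence in CFP and YFP emission channels · Control set – no-enzyme wells low, DMSO-plus-enzyme wells high control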
# SENP7 inh: inhibitors of human SENP7 protease; Q9BQF6; recombinant SENP7, Z-RLRGG-aminoluciferin luminescence, 40 min; inhibition, % at 5 µM; hit rate 1.5% among 330,000;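 active = inhibition above about 50% at the single test dose, limit read from the data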
# SENP8 block-1: blocks the human protease SENP8; Q96LD8; purified SENP8, Z-RLRGG-aminoluciferin cleavage, luminescence; inhibition, % at 10 µM; hit rate 1.2% among 330,000; AID 2540; in the data active = inhibition above about 50%
# SENP8 block-2: blocks human SENP8 cleavage of Nedd8 substrate; inhibition, % at 20 µM; Q96LD8; hit rate 0.64% among 360,000; recombinant SENP8, Nedd8 substrate fluorescence; in the data active = inhibition mostly above about 40%, no sharp cut-off; inactive = mostly below about 27%
# SENP8 inh conf: SENP8 (human) inhibition, single concentration confirmation; inhibition, % at 25 µM; shares compounds with SENP8 block-2; purified SENP8, Nedd8-AMC/pro-Nedd8 cleavage fluorescence, 30 min; hit rate 15% among 1,400; in the data active = inhibition mostly above about 39%, no sharp cut-off; inactive = mostly below about 34%
# Hits are given with their value; . = inactive; / = no result shown. This is a sample that favours compounds with a hit; in the whole collection about 2.6% have one here.
SMILES,UCH37 DUB inh,SENP6 block,SENP1 FRET inh,SENP7 inh,SENP8 block-1,SENP8 block-2,SENP8 inh conf
O=C1Nc2ccc(Br)cc2C12NNc1ccccc1O2 (stereo not drawn),.,.,.,.,.,43,.
COc1cccc(OCCOc2cccc(C=Nn3cnnc3)c2)c1,.,/,/,/,/,/,/
Cc1cc[n+](-c2[nH]c(=O)sc2/C=N/NC([S-])=Nc2ccccc2)cc1,/,.,.,.,.,.,/
CCOC=Nc1c(C#N)c2c(c(=S)n1C)COC(C)(C)C2,.,/,/,/,/,/,/
CN(C)c1ccc(NC(=S)NC(=O)/C=C/c2ccc(Cl)cc2)cc1,.,.,.,.,.,41,.
CCCN(CCC)CCCNc1ccc(C(=O)Nc2cccc(OC)c2)cc1[N+](=O)[O-],.,.,.,.,.,35.3,.
Cc1ccc(C(=O)NN=Cc2ccc([N+](=O)[O-])s2)cc1,.,/,/,/,/,/,/
O=C(NN=Cc1ccc(N2CCOCC2)cc1)c1ccncc1,.,/,/,/,/,/,/
O=C(NN=Cc1ccncc1)c1ccccc1O,.,/,/,/,/,/,/
Cc1ccc(S(=O)(=O)N=C(N)Nc2nc(C)c3ccc(C)cc3n2)cc1,.,/,/,/,/,/,/
CC1(C)C(c2ccc(Cl)cc2)=[N+]([O-])C2(CCCCC2=NO)N1O (stereo not drawn),.,/,/,/,/,/,/
Cc1c(Cl)cccc1NC(=O)CSC(C)c1nc2ccccc2c(=O)[nH]1 (stereo not drawn),.,.,.,.,.,27,.
COCCNC(=S)NN=C1CCCCC1,.,.,.,.,.,46.2,.
CC(C)(C)OC(=O)NCCCCCNC(=O)c1nc[nH]c1C(=O)N1CCc2ccccc2C1,.,.,.,.,.,48,57
CC(C)(C)c1ccc(OCC(=O)N2CCN(C=O)CC2)cc1,.,.,.,.,.,44.1,.
CC1(C)Cc2c(sc(NC(=O)C(=O)N3CCCC3)c2C(N)=O)CO1,.,.,.,.,.,.,/
Cc1ccc(OC(C)C(=O)N(Cc2cccs2)C2CCS(=O)(=O)C2)cc1C (stereo not drawn),.,.,.,.,.,41,.
CN(CC(=O)Nc1cccc(F)c1)CC(=O)Nc1ccc(Cl)cc1[N+](=O)[O-],.,.,.,.,.,41.8,.
Cc1ccc(OC(C)C(=O)NN=Cc2ccccn2)cc1 (stereo not drawn),.,/,/,/,/,/,/
Cc1nn(-c2ccccc2)c(C)c1C=NN1CCN(c2ccccn2)CC1,.,/,/,/,/,/,/
CCC(C)C(NC(N)=O)C(=O)Nc1ccc(OCc2ccccc2)cc1 (stereo not drawn),.,.,.,.,.,48.6,.
COc1cccc(C=Nc2ccc3c(c2)OCCO3)c1O,.,.,.,.,.,53.4,.
O=[N+]([O-])c1ccc(CNc2ccc(Cl)cc2)s1,.,.,.,.,.,41.8,.
O=C(Nc1ccccc1)c1ccc(Nc2c([N+](=O)[O-])cc([N+](=O)[O-])c3ccccc23)cc1,/,.,.,.,.,55.6,.
COc1ccc(NC(=O)Nc2ccc(N3CCOCC3)c3nonc23)c(OC)c1,.,.,.,.,.,44.0,.
SMILES,UCH37 DUB inh,SENP6 block,SENP1 FRET inh,SENP7 inh,SENP8 block-1,SENP8 block-2,SENP8 inh conf
CC(=NNC(=O)c1c(C)nc2ccccn12)c1ccc(N2CCOCC2)cc1,.,/,/,/,/,/,/
O=C(O)c1ccccc1NS(=O)(=O)c1ccc(NN=Cc2ccc(O)c(O)c2)c([N+](=O)[O-])c1,.,/,/,/,/,/,/
Cc1cc(C)n(C(CC(=O)N2CCc3ccccc3C2)C(=O)O)n1 (stereo not drawn),.,.,.,.,.,43.7,.
O=[N+]([O-])c1cccc(C=NNS(=O)(=O)c2ccccc2)c1,.,/,/,/,/,/,/
Cc1ccc2sc(NNC(=O)c3cc(=O)c4ccccc4o3)nc2c1C,/,95.8,.,.,93.5,66.3,.
O=C(O)CCCC(=O)Nc1ccc(OCc2nc3ccccc3s2)cc1,.,.,.,.,.,.,/
CC(C)CC(=O)NC(=S)Nc1ccccc1N1CCCC1,.,.,.,.,.,59,.
